Source: publication PMC4109633 (Drug Design, Development and Therapy, 2014)
Marks after values point to notes of the source that are not given here.

Key:
Type in all cases: cell-based
[1] = system: Salmonella typhimurium TA1535; assay: Ames Salmonella/microsomal mutagenicity assay; settings: presence of S9 mix, spontaneous 67.0±6.1
[2] = system: Salmonella typhimurium TA1535; assay: Cytotoxicity in liquid medium; settings: mean ± SEM
Procedure, shortened: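 TA1535 was grown in broth microdilution with test compound at 25, 50 or 100 µM. Viability was expressed as % of untreated control (mean ± SEM), triplicate.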

[3] = system: Salmonella typhimurium TA1535; assay: Antimutagenicity assay against sodium azide; settings: for NaN3 mutagenicity (revertant colonies/plate; mean ± SEM): NaN3 2 μg/plate, spontaneous 29.3±5.3; for Mutant frequency (sodium azide): mutant colonies/viable colonies
Procedure, shortened: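 TA1535 was exposed to test compound at 10 or 20 µM with NaN₃ (2 µg/plate) in two schemes. In pre-exposure, compound and bacteria were shaken 30 min at 37°C before mutagen was added. In co-exposure, bacteria, mutagen and compound were incubated together 30 min at 37°C. Cells were then plated on minimal glucose agar, and revertants counted at 48 h, in triplicate. Mutant frequency = mutant colonies/viable colonies.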

[4] = system: Salmonella typhimurium TA1535; assay: Antimutagenicity assay against benzo[a]pyrene with S9 mix; settings: for B[a]P mutagenicity (revertant colonies/plate; mean ± SEM): B[a]P 20 μM + S9 mix, spontaneous 105.0±13.1; for Mutant frequency (benzo[a]pyrene): mutant colonies/viable colonies

Row | SMILES | Fluoroarylbichalcophene mutagenicity (revertant colonies/plate; mean ± SEM) ([1]; 10 μM) | Fluoroarylbichalcophene mutagenicity (revertant colonies/plate; mean ± SEM) ([1]; 20 μM) | Viability at fluoroarylbichalcophene concentrations (% of control) ([2]; 25 μM) | Viability at fluoroarylbichalcophene concentrations (% of control) ([2]; 50 μM) | Viability at fluoroarylbichalcophene concentrations (% of control) ([2]; 100 μM) | NaN3 mutagenicity (revertant colonies/plate; mean ± SEM) ([3]; co-exposure, 10 μM) | NaN3 mutagenicity (revertant colonies/plate; mean ± SEM) ([3]; co-exposure, 20 μM) | Mutant frequency (sodium azide) ([3]; co-exposure, 20 μM) | NaN3 mutagenicity (revertant colonies/plate; mean ± SEM) ([3]; pre-exposure, 10 μM) | NaN3 mutagenicity (revertant colonies/plate; mean ± SEM) ([3]; pre-exposure, 20 μM) | Mutant frequency (sodium azide) ([3]; pre-exposure, 20 μM) | B[a]P mutagenicity (revertant colonies/plate; mean ± SEM) ([4]; co-exposure, 10 μM) | B[a]P mutagenicity (revertant colonies/plate; mean ± SEM) ([4]; co-exposure, 20 μM) | B[a]P mutagenicity (revertant colonies/plate; mean ± SEM) ([4]; pre-exposure, 10 μM) | Mutant frequency (benzo[a]pyrene) ([4]; pre-exposure, 10 μM) | B[a]P mutagenicity (revertant colonies/plate; mean ± SEM) ([4]; pre-exposure, 20 μM) | Mutant frequency (benzo[a]pyrene) ([4]; pre-exposure, 20 μM) | further results
1 | Cl.N=C(N)c1ccc(-c2ccc(-c3ccco3)o2)c(F)c1 [Compound 5a, 4-(2,2′-Bifuran-5-yl)-3-fluorobenzamidine hydrochloride salt] | 61.0±4.8 revertant colonies/plate | 65.7±5.8 revertant colonies/plate | 102.3±10.2 % of control | 63.3±9.0 ^a % of control | 32.7±2.7 ^a % of control | 73.3±4.1 revertant colonies/plate | 39.0±8.1 revertant colonies/plate | 0.76 | 57.7±11.0 revertant colonies/plate | 22.3±2.1 revertant colonies/plate | 0.44 | 102.0±12.1 revertant colonies/plate | 98.3±9.5 revertant colonies/plate | 209.7±10.3 revertant colonies/plate | 3.26 | 201.0±11.0 revertant colonies/plate | 3.37 | Mutant frequency (benzo[a]pyrene) ([4]; co-exposure, 20 μM): 1.65
2 | Cl.N=C(N)c1ccc(-c2ccc(-c3cccs3)o2)c(F)c1 [Compound 5c, 3-Fluoro-4-(5-(thiophen-2-yl)furan-2-yl)benzamidine hydrochloride salt] | 70.0±5.9 revertant colonies/plate | 66.0±3.5 revertant colonies/plate | 71.3±6.4 % of control | 58.7±4.2 ^a % of control | 28.7±3.0 ^a % of control | 25.7±1.8 revertant colonies/plate | 24.0±3.0 revertant colonies/plate | 0.47 | 102.0±7.2 revertant colonies/plate | 33.3±8.7 revertant colonies/plate | 0.65 | 110.7±10.5 revertant colonies/plate | 111.0±10.2 revertant colonies/plate | 148.7±9.8 revertant colonies/plate | 2.23 | 124.0±5.3 revertant colonies/plate | 2.02 | Mutant frequency (sodium azide) ([3]; co-exposure, 10 μM): 0.48; Mutant frequency (sodium azide) ([3]; pre-exposure, 10 μM): 1.91; Antimutagenic potential against NaN3 ([3]; pre-exposure, only at 20 μM): strong (40% or more reduction means strong antimutagenic activity)
